Measured values from ChEMBL document CHEMBL3352386, “Development of chiral praziquantel analogues as potential drug candidates with activity to juvenile Schistosoma japonicum” (2014).

Key:
Schistosoma japonicum [1] = experiment: Antischistosomal activity against juvenile Schistosoma japonicum assessed as worm survival at 50 uM after 24 hrs (reference value: 100%); format: functional
Method in brief: (§1)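 Nine juvenile S. japonicum worms recovered 17 days post-infection from female ICR Kunming mice, in duplicate dishes of bicarbonate-buffered DMEM with 20% newborn calf serum plus penicillin, streptomycin and amphotericin B. Compound diluted from DMSO stock. Held at 37 °C, 5% CO2, with daily stereomicroscope scoring. Survival% = surviving/total worms × 100.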

Schistosoma japonicum [2] = experiment: Antischistosomal activity against adult Schistosoma japonicum assessed as vitality reduction at 50 uM after 48 hrs (reference value: 0%); format: functional
Schistosoma japonicum [3] = experiment: Antischistosomal activity against adult Schistosoma japonicum assessed as vitality reduction at 100 uM after 24 hrs (reference value: 0%); format: functional
Schistosoma japonicum [4] = experiment: Antischistosomal activity against juvenile Schistosoma japonicum infected in ICR Kunming mouse assessed as worm reduction at 200 mg/kg, po for 5 days beginning on day 14 after infection (reference value: 0%)
Schistosoma japonicum [5] = experiment: Antischistosomal activity against adult Schistosoma japonicum assessed as worm survival at 50 uM after 48 hrs (reference value: 100%); format: functional
Method in brief: (§2)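 Five adult male S. japonicum worms recovered 6 weeks post-infection from female ICR Kunming mice, in duplicate dishes of bicarbonate-buffered DMEM with 20% newborn calf serum, penicillin, streptomycin and amphotericin B. Compound diluted from DMSO stock; DMSO control. Kept at 37 °C, 5% CO2, observed daily by stereomicroscope. Survival% = surviving/total worms × 100.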

Schistosoma japonicum [6] = experiment: Antischistosomal activity against adult Schistosoma japonicum assessed as vitality reduction at 50 uM after 72 hrs (reference value: 0%); format: functional
Schistosoma japonicum [7] = experiment: Antischistosomal activity against adult Schistosoma japonicum assessed as vitality reduction at 100 uM after 72 hrs (reference value: 0%); format: functional
Schistosoma japonicum [8] = experiment: Antischistosomal activity against juvenile Schistosoma japonicum assessed as vitality reduction at 50 uM after 48 hrs (reference value: 0%); format: functional
Schistosoma japonicum [9] = experiment: Antischistosomal activity against adult Schistosoma japonicum assessed as worm survival at 50 uM after 24 hrs (reference value: 100%); format: functional; method in brief: as §2
Schistosoma japonicum [10] = experiment: Antischistosomal activity against adult Schistosoma japonicum assessed as vitality reduction at 50 uM after 24 hrs (reference value: 0%); format: functional
Schistosoma japonicum [11] = experiment: Antischistosomal activity against juvenile Schistosoma japonicum assessed as vitality reduction at 50 uM after 24 hrs (reference value: 0%); format: functional
Schistosoma japonicum [12] = experiment: Antischistosomal activity against adult Schistosoma japonicum assessed as worm survival at 50 uM after 72 hrs (reference value: 100%); format: functional; method in brief: as §2
Schistosoma japonicum [13] = experiment: Antischistosomal activity against juvenile Schistosoma japonicum assessed as worm survival at 50 uM after 48 hrs (reference value: 100%); format: functional; method in brief: as §1
Schistosoma japonicum [14] = experiment: Antischistosomal activity against adult Schistosoma japonicum assessed as worm survival at 100 uM after 24 hrs (reference value: 100%); format: functional; method in brief: as §2
Schistosoma japonicum [15] = experiment: Antischistosomal activity against juvenile Schistosoma japonicum assessed as vitality reduction at 50 uM after 72 hrs (reference value: 0%); format: functional
Schistosoma japonicum [16] = experiment: Antischistosomal activity against juvenile Schistosoma japonicum assessed as worm survival at 50 uM after 72 hrs (reference value: 100%); format: functional; method in brief: as §1
Schistosoma japonicum [17] = experiment: Antischistosomal activity against adult Schistosoma japonicum assessed as vitality reduction at 100 uM after 48 hrs (reference value: 0%); format: functional
Schistosoma japonicum [18] = experiment: Antischistosomal activity against adult Schistosoma japonicum assessed as worm survival at 100 uM after 48 hrs (reference value: 100%); format: functional; method in brief: as §2
Schistosoma japonicum [19] = experiment: Antischistosomal activity against adult Schistosoma japonicum assessed as worm survival at 100 uM after 72 hrs (reference value: 100%); format: functional; method in brief: as §2
Schistosoma japonicum [20] = experiment: Antischistosomal activity against adult Schistosoma japonicum assessed as worm survival at 80 uM after 72 hrs (reference value: 100%); format: functional; method in brief: as §2
Schistosoma japonicum [21] = experiment: Antischistosomal activity against adult Schistosoma japonicum assessed as vitality reduction at 80 uM after 72 hrs (reference value: 0%); format: functional
Schistosoma japonicum [22] = experiment: Antischistosomal activity against adult Schistosoma japonicum assessed as worm survival at 80 uM after 48 hrs (reference value: 100%); format: functional; method in brief: as §2
Schistosoma japonicum [23] = experiment: Antischistosomal activity against adult Schistosoma japonicum assessed as vitality reduction at 80 uM after 48 hrs (reference value: 0%); format: functional
Schistosoma japonicum [24] = experiment: Antischistosomal activity against adult Schistosoma japonicum assessed as vitality reduction at 80 uM after 24 hrs (reference value: 0%); format: functional
Schistosoma japonicum [25] = experiment: Antischistosomal activity against adult Schistosoma japonicum assessed as worm survival at 80 uM after 24 hrs (reference value: 100%); format: functional; method in brief: as §2

Compound | survival at 50 µM (Schistosoma japonicum [1]) [%] | inhibition at 50 µM (Schistosoma japonicum [2]) [%] | inhibition at 100 µM (Schistosoma japonicum [3]) [%] | inhibition in vivo at 200 mg/kg (Schistosoma japonicum [4]) [%] | survival at 50 µM (Schistosoma japonicum [5]) [%] | inhibition at 50 µM (Schistosoma japonicum [6]) [%] | inhibition at 100 µM (Schistosoma japonicum [7]) [%] | inhibition at 50 µM (Schistosoma japonicum [8]) [%] | survival at 50 µM (Schistosoma japonicum [9]) [%] | inhibition at 50 µM (Schistosoma japonicum [10]) [%] | inhibition at 50 µM (Schistosoma japonicum [11]) [%] | survival at 50 µM (Schistosoma japonicum [12]) [%] | survival at 50 µM (Schistosoma japonicum [13]) [%] | survival at 100 µM (Schistosoma japonicum [14]) [%] | inhibition at 50 µM (Schistosoma japonicum [15]) [%] | survival at 50 µM (Schistosoma japonicum [16]) [%] | inhibition at 100 µM (Schistosoma japonicum [17]) [%] | survival at 100 µM (Schistosoma japonicum [18]) [%] | survival at 100 µM (Schistosoma japonicum [19]) [%] | survival at 80 µM (Schistosoma japonicum [20]) [%] | other results
O=C1CCC(C(=O)N2CC(=O)N3CCc4ccccc4[C@@H]3C2)C1 (stereo not given in full) | 100 | 0 | 13.3 | 44.1 | 100 | 6.7 | 11.1 | 38.3 | 100 | 15.5 | 38.3 | 100 | 100 | 100 | 50.6 | 88.3 | 11.1 | 100 | 100 | – | –
O=C1CC(C(=O)N2CC(=O)N3CCc4ccccc4[C@@H]3C2)C1 | 100 | 15.5 | 24.5 | 41 | 100 | 15.3 | 22.7 | 37 | 100 | 17.8 | 32.1 | 100 | 100 | 100 | 38.3 | 100 | 22 | 100 | 100 | – | –
O=C1CC(C(=O)N2CC(=O)N3CCc4ccccc4[C@H]3C2)C1 | 88.3 | 0 | 6.7 | 19 | 100 | 0 | 8.9 | 30.9 | 100 | 4.5 | 30.9 | 100 | 88.3 | 100 | 34.6 | 88.3 | 8.7 | 100 | 100 | – | –
O=C1CCC(C(=O)N2CC(=O)N3CCc4ccccc4[C@H]3C2)C1 (stereo not given in full) | 100 | 0 | 16 | 24.6 | 100 | 0 | 15.3 | 45.7 | 100 | 4.5 | 45.7 | 100 | 100 | 100 | 53.1 | 85 | 15.5 | 100 | 100 | – | –
O=C1CCC(C(=O)N2CC(=O)N3CCc4ccccc4[C@@H]3C2)CC1 | 51.6 | 60 | 86.7 | 60 | 80 | 55.5 | 77.8 | 64.2 | 60 | 73.3 | 60.5 | 100 | 48.3 | 40 | 66.7 | 44.1 | 82.2 | 60 | 60 | 100 | inhibition at 80 µM (Schistosoma japonicum [21]): 60%; survival at 80 µM (Schistosoma japonicum [22]): 100%; inhibition at 80 µM (Schistosoma japonicum [23]): 69.3%; inhibition at 80 µM (Schistosoma japonicum [24]): 82%; survival at 80 µM (Schistosoma japonicum [25]): 60%
O=C1CCC(C(=O)N2CC(=O)N3CCc4ccccc4[C@H]3C2)CC1 | 88.3 | 0 | 8.7 | 18 | 100 | 0 | 15.5 | 29.6 | 100 | 0 | 29.6 | 100 | 88.3 | 100 | 29.6 | 88.3 | 15.3 | 100 | 100 | – | –
O=C1CCC(C(=O)N2CC(=O)N3CCc4ccccc4C3C2)CC1 (racemic) | 69.2 | 64.5 | 46.7 | 27.7 | 100 | 66.7 | 55.3 | 34.6 | 100 | 40 | 35.8 | 100 | 69.2 | 100 | 34.6 | 69.2 | 60 | 100 | 100 | 100 | inhibition at 80 µM (Schistosoma japonicum [21]): 66.7%; survival at 80 µM (Schistosoma japonicum [22]): 100%; inhibition at 80 µM (Schistosoma japonicum [23]): 64.5%; inhibition at 80 µM (Schistosoma japonicum [24]): 48.9%; survival at 80 µM (Schistosoma japonicum [25]): 100%
O=C1CC(C(=O)N2CC(=O)N3CCc4ccccc4C3C2)C1 (racemic) | 82.5 | 0 | 6.7 | 7.7 | 100 | 0 | 10 | 35.8 | 100 | 13.3 | 35.8 | 100 | 82.5 | 100 | 37 | 82.5 | 10 | 100 | 100 | – | –
O=C1CCC(C(=O)N2CC(=O)N3CCc4ccccc4C3C2)C1 (racemic) | 54.2 | 0 | 17.8 | 37.4 | 100 | 0 | 8.7 | 55.6 | 100 | 0 | 55.6 | 100 | 54.2 | 100 | 54.3 | 54.2 | 13.3 | 100 | 100 | 100 | inhibition at 80 µM (Schistosoma japonicum [21]): 0%; survival at 80 µM (Schistosoma japonicum [22]): 100%; inhibition at 80 µM (Schistosoma japonicum [23]): 13.3%; inhibition at 80 µM (Schistosoma japonicum [24]): 23.3%; survival at 80 µM (Schistosoma japonicum [25]): 100%
O=C(C1CCCCC1)N1CC(=O)N2CCc3ccccc3C2C1 (stereo not given) [PRAZIQUANTEL] | – | – | – | 19.9 | – | – | – | – | – | – | – | – | – | – | – | – | – | – | – | – | –
